How the values were obtained:
Rattus norvegicus [1] = test: Hepatic effect assessed by increase in catalase levels after 14 days of dosing at 100 mg/kg orally.; type: functional
How it was run: (§1)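 Type II collagen arthritis rats, eight per group, given oral sodium salts daily for 14 days. At termination liver homogenized in ice-cold 0.25 M sucrose and spun 2000 rpm 10 min. Catalase followed by decline in A240 from H2O2 breakdown, expressed as first-order rate constant K. Result given as % change versus normals.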

Rattus norvegicus [2] = test: Radiographic change was judged in the area of the talus joint, using an arbitrary scoring system upon termination of the test (14 days dosing of 100 mg/kg)in a model of type II collagen arthritis in the rat.; type: functional; details: 336 h
How it was run: (§2)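 Type II collagen arthritis rats, eight per group, oral sodium salts daily from grouping (day 1). Hind limbs X-rayed post mortem. Tibia/talus and tarsus damage scored 0–3 per foot by two observers and averaged; left and right summed (max 6). Compared with arthritic controls by Mann–Whitney U test.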

[3] = […] level determined in rat type II collagen arthritis model after 14 days dosing of 60 mg/kg.; type: functional
How it was run: (§3)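 Rat type II collagen arthritis, eight rats per group, daily oral dosing as sodium salts in water for 14 days. Plasma haptoglobin determined at termination and compared with normal and arthritic controls by Student's t test.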

Rattus norvegicus [4] = test: Radiographic change was judged in the area of the tarsus region, using an arbitrary scoring system upon termination of the test (14 days dosing of 60 mg/kg)in a model of type II collagen arthritis in the rat.; type: functional; details: 336 h; how it was run: as §2
Rattus norvegicus [5] = test: Hepatic effect assessed by increase in liver weight after 14 days of dosing at 40 mg/kg orally.; type: functional
How it was run: (§4)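 Type II collagen arthritis rats, eight per group, daily oral dosing as sodium salts in water for 14 days. Liver weight recorded at termination and expressed as percentage change versus normal animals.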

Rattus norvegicus [6] = test: Hepatic effect assessed by increase in catalase levels after 14 days of dosing at 40 mg/kg orally.; type: functional; how it was run: as §1
Homo sapiens = species on record: Homo sapiens; test: Inhibition of human PGE-2 production.; type: functional
How it was run: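 Human blood mononuclear cells from healthy volunteers stimulated with 2.5 μg/mL phytohaemagglutinin and incubated 24 h with compound (sodium salt). PGE2 measured by RIA.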

[7] = Partition coefficient (logP); type: physicochemical; details: octanol/water
How it was run: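 Compound dissolved in disodium hydrogen phosphate/citric acid buffer pH 7.4 and partitioned against equal volume octan-1-ol. Buffer-phase UV absorbance read before and after partitioning near λmax. P′ from the octanol:buffer absorbance ratio.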

Cyclooxygenase = biological target: T1, Cyclooxygenase (Rattus norvegicus, UniProt P35355+Q63921); test: Inhibition of prostaglandin synthetase in rat renal medulla; type: functional, tissue-based
T1 sequence (P35355 whole entry): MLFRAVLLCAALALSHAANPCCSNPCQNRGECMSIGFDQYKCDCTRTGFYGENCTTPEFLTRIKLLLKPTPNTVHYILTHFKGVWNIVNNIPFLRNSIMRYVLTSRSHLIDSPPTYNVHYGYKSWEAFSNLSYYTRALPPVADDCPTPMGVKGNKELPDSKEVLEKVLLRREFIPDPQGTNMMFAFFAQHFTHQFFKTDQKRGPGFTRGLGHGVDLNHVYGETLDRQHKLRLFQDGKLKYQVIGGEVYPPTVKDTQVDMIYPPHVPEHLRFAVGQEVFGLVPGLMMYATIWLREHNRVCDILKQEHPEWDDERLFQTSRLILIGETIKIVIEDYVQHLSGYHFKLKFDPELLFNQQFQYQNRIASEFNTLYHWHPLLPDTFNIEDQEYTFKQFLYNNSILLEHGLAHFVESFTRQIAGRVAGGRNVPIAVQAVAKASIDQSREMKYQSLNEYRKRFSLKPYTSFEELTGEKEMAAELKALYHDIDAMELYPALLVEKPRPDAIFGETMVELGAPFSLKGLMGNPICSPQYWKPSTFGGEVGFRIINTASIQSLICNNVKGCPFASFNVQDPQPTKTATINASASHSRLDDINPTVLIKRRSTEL
T1 sequence (Q63921 whole entry): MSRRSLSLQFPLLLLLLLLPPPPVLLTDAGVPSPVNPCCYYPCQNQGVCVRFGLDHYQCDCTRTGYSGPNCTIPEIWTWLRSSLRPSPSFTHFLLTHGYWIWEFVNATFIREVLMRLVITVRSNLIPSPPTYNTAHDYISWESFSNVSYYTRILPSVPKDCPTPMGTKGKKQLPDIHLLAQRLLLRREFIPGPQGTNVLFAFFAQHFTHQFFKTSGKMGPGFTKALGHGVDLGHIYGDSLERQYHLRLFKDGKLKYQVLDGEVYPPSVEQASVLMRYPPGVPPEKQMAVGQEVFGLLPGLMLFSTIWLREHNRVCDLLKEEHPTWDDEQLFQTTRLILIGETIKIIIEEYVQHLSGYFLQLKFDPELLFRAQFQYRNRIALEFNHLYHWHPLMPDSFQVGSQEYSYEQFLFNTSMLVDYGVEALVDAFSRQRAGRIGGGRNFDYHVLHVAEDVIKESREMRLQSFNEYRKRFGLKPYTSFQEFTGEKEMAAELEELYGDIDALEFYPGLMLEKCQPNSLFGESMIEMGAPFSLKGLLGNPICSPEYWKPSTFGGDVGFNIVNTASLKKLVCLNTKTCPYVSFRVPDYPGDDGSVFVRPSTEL
How it was run: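 Same cyclooxygenase protocol run on rat renal medulla homogenate: 5 min 30 °C preincubation with glutathione 1 mM and adrenaline 625 μM. Prostaglandin/thromboxane area compared with the no-drug control.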

[8] = […] level determined in rat type II collagen arthritis model after 14 days dosing of 40 mg/kg.; type: functional; how it was run: as §3
Rattus norvegicus [9] = test: Plasma level in type II collagen arthritis model after 14 days of dosing at 100 mg/kg.; type: functional, organism-based; design: dose 100 mg/kg
How it was run: (§5)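 Type II collagen arthritis rats dosed orally for 14 days. Plasma drug level measured by reverse-phase C-18 HPLC with UV detection at 282 nm.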

Rattus norvegicus [10] = test: Plasma level in type II collagen arthritis model after 14 days of dosing at 40 mg/kg.; type: functional, organism-based; design: dose 40 mg/kg; how it was run: as §5
Rattus norvegicus [11] = test: Radiographic change was judged in the area of the talus joint, using an arbitrary scoring system upon termination of the test (14 days dosing of 60 mg/kg)in a model of type II collagen arthritis in the rat.; type: functional; details: 336 h; how it was run: as §2
Rattus norvegicus [12] = species on record: Rattus norvegicus; test: Percent decrease in serum haptoglobin evaluated in a developing adjuvant arthritis model rats.
Rattus norvegicus [13] = test: Compound was evaluated in developing adjuvant arthritis model rats for its effect on paw edema.; type: functional; design: concentration or dose not given beside the values
How it was run: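 Female Allen and Hanbury hooded rats, five per group. Right hind paw injected sc on day 0 with heat-killed M. tuberculosis in paraffin oil (5 mg/mL). Compounds given orally as sodium salts in water. Paw volumes of both hind paws measured days 1–4, 1 h after dosing. Percent inhibition taken from area under the curve of the between-paw volume difference.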

Rattus norvegicus [14] = test: Radiographic change was judged in the area of the tarsus region, using an arbitrary scoring system upon termination of the test (14 days dosing of 20 mg/kg)in a model of type II collagen arthritis in the rat.; type: functional; details: 336 h; how it was run: as §2
Rattus norvegicus [15] = test: Radiographic change was judged in the area of the talus joint, using an arbitrary scoring system upon termination of the test (14 days dosing of 20 mg/kg)in a model of type II collagen arthritis in the rat.; type: functional; details: 336 h; how it was run: as §2
Rattus norvegicus [16] = test: Hepatic effect assessed by increase in liver weight after 14 days of dosing at 100 mg/kg orally.; type: functional; how it was run: as §4
Rattus norvegicus [17] = test: Radiographic change was judged in the area of the talus joint, using an arbitrary scoring system upon termination of the test (14 days dosing of 40 mg/kg)in a model of type II collagen arthritis in the rat.; type: functional; details: 336 h; how it was run: as §2
Rattus norvegicus [18] = test: Hepatic effect assessed by increase in liver weight after 14 days of dosing at 60 mg/kg orally.; type: functional; how it was run: as §4
Rattus norvegicus [19] = test: Hepatic effect assessed by increase in liver weight after 14 days of dosing at 20 mg/kg orally.; type: functional; how it was run: as §4
Rattus norvegicus [20] = test: Plasma level in type II collagen arthritis model after 14 days of dosing at 60 mg/kg.; type: functional, organism-based; design: dose 60 mg/kg; how it was run: as §5
[21] = biological target: Prostaglandin G/H synthase 1 (Ovis aries) (UniProt P05979); test: Inhibition of prostaglandin synthetase in sheep seminal vesicle
Chain of Prostaglandin G/H synthase 1 (Ovis aries) (P05979 whole entry, looked up): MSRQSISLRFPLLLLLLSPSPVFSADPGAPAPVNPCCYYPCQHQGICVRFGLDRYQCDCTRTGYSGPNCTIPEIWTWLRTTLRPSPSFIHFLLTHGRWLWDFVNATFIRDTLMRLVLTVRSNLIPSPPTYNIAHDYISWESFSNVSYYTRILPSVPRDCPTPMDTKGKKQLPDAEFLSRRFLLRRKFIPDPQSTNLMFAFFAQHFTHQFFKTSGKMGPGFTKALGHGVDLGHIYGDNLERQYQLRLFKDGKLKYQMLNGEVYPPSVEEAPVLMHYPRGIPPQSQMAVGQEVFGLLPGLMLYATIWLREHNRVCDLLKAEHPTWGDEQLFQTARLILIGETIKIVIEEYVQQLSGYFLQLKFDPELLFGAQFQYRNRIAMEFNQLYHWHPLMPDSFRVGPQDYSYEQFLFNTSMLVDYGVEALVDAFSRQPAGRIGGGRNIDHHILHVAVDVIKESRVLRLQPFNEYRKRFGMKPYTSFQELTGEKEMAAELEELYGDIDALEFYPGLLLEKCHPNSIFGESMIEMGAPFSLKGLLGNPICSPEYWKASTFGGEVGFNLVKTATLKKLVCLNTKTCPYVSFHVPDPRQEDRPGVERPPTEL

Rattus norvegicus [22] = test: Hepatic effect assessed by increase in catalase levels after 14 days of dosing at 60 mg/kg orally.; type: functional; how it was run: as §1
[23] = […] level determined in rat type II collagen arthritis model after 14 days dosing of 20 mg/kg.; type: functional; how it was run: as §3
[24] = […] level determined in rat type II collagen arthritis model after 14 days dosing of 100 mg/kg.; type: functional; how it was run: as §3
Rattus norvegicus [25] = test: Plasma level in type II collagen arthritis model after 14 days of dosing at 20 mg/kg.; type: functional, organism-based; design: dose 20 mg/kg; how it was run: as §5
Rattus norvegicus [26] = test: Radiographic change was judged in the area of the tarsus region, using an arbitrary scoring system upon termination of the test (14 days dosing of 100 mg/kg)in a model of type II collagen arthritis in the rat.; type: functional; details: 336 h; how it was run: as §2
Rattus norvegicus [27] = test: Radiographic change was judged in the area of the tarsus region, using an arbitrary scoring system upon termination of the test (14 days dosing of 40 mg/kg)in a model of type II collagen arthritis in the rat.; type: functional; details: 336 h; how it was run: as §2
Rattus norvegicus [28] = test: Hepatic effect assessed by increase in catalase levels after 14 days of dosing at 20 mg/kg orally.; type: functional; how it was run: as §1
Rattus norvegicus [29] = test: Radiographic change was judged in the area of the talus joint, using an arbitrary scoring system upon termination of the test (14 days dosing of 60 mg/kg) in a model of type II collagen arthritis in the rat.; type: functional; details: 336 h; how it was run: as §2
[30] = biological target: Prostaglandin G/H synthase 1 (Ovis aries) (UniProt P05979); test: Inhibition of prostaglandin synthetase in sheep seminal vesicle; remark: listed apart in the source
Rattus norvegicus [31] = test: Radiographic change was judged in the area of the tarsus region, using an arbitrary scoring system upon termination of the test (14 days dosing of 60 mg/kg) in a model of type II collagen arthritis in the rat.; type: functional; details: 336 h; how it was run: as §2

`Cc1nc(-c2ccc(Cl)cc2)oc1COC(C)(C)C(=O)O` [ROMAZARIT] showed a Change (Rattus norvegicus [1]) of 19%, an inhibition in vivo at 100 mg/kg (Rattus norvegicus [2]) of 82% and a Haptoglobin [3] of 0.32 g/L. For the same compound, the inhibition in vivo at 60 mg/kg (Rattus norvegicus [4]) was 46%, the Change (Rattus norvegicus [5]) was -3% and the Change (Rattus norvegicus [6]) was -34%. It also gave an IC50 (Homo sapiens) of over 400 µM, a logP [7] of 0.34 and an IC50 (Cyclooxygenase) of over 300 µM. The Haptoglobin [8] was 0.43 g/L, the Plasma level (Rattus norvegicus [9]) was 267 µg/mL and the Plasma level (Rattus norvegicus [10]) was 102 µg/mL. It also gave an inhibition in vivo at 60 mg/kg (Rattus norvegicus [11]) of 63%, a Decrease (Rattus norvegicus [12]) of 26% and an Inhibition (Rattus norvegicus [13]) of 73%. For the same compound, the inhibition in vivo at 20 mg/kg (Rattus norvegicus [14]) was 7%, the inhibition in vivo at 20 mg/kg (Rattus norvegicus [15]) was 33% and the Change (Rattus norvegicus [16]) was 13%. It also gave an inhibition in vivo at 40 mg/kg (Rattus norvegicus [17]) of 40%, a Change (Rattus norvegicus [18]) of 4% and a Change (Rattus norvegicus [19]) of -5%. The Plasma level (Rattus norvegicus [20]) was 172 µg/mL, the IC50 [21] was 6500 µM and the Change (Rattus norvegicus [22]) was -7%. For the same compound, the Haptoglobin [23] was 0.31 g/L, the Haptoglobin [24] was 0.34 g/L and the Plasma level (Rattus norvegicus [25]) was 64 µg/mL. The inhibition in vivo at 100 mg/kg (Rattus norvegicus [26]) was 56%, the inhibition in vivo at 40 mg/kg (Rattus norvegicus [27]) was 35% and the Change (Rattus norvegicus [28]) was -51%.

For `CC(C)(OCc1ccc(-c2ccc(Cl)cc2)cc1)C(=O)O` [CLOBUZARIT], the inhibition in vivo at 60 mg/kg (Rattus norvegicus [29]) was 64%, the logP [7] was 1.52 and the IC50 [30] was 950 µM. The Decrease (Rattus norvegicus [12]) was 31%, the Inhibition (Rattus norvegicus [13]) was 48% and the Change (Rattus norvegicus [18]) was 19%. The inhibition in vivo at 60 mg/kg (Rattus norvegicus [31]) was 41% and the Change (Rattus norvegicus [22]) was 164%.
